# Source: PubChem
# In the library only some 3.7% were active in any assay of this set; here they are far more common.
# NPY Y2 blocker: blocks the human neuropeptide Y Y2 receptor | P49146 | NPY-Y2 expressing cells, antagonist mode | inhibition, % at 2.7 µM | actives 0.99% (n = 140,000); in the data active means inhibition above about 17%
# Furin inhibitor: inhibitors of human furin | P09958 | purified furin, fluorogenic substrate cleavage | inhibition, % at 20 µM or 30 µM | actives 0.061% (n = 220,000) | AID 463115; in the data active means inhibition above about 25%
# Target sequence (P09958 108-714 limits assumed): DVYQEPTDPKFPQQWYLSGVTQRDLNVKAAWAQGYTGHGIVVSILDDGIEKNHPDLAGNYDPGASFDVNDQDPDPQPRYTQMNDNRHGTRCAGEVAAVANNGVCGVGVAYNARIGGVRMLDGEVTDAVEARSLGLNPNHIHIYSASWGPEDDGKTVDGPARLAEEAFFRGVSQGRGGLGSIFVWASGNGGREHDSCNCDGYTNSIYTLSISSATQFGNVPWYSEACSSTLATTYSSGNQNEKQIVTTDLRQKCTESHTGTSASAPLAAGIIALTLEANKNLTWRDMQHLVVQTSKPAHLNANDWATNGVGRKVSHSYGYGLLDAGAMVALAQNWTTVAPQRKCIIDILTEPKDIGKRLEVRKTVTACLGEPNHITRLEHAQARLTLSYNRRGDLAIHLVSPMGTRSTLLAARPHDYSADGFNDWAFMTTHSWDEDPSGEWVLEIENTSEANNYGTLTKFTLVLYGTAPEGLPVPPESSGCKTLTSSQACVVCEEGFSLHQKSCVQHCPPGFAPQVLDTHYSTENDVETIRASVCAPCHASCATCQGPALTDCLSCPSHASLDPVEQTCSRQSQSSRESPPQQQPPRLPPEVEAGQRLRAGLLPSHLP
# NPY-Y2 PAM-ag: potentiators or agonists of human neuropeptide Y receptor Y2; activation, % at 3.6 µM; actives 0.45% (n = 220,000); AID 1359; cells expressing NPY-Y2, potentiator/agonist read-out; in the data active means activation above about 27%;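 further: cells stimulated with NPY near EC25 plus isoproterenol at EC100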
# NPY Y1 blocker: blocks the human neuropeptide Y Y1 receptor | actives 1% (n = 200,000) | P25929 | inhibition, % at 3.6 µM | HEK293-CNG Y1 cells, membrane potential fluorescence; NPY at EC95, then isoproterenol | AID 1040;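 active means inhibition above the campaign mean inhibition of all tested compounds plus 3 SD, cut at about 20% in these data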
#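 material = HEK293 cells with Y1 receptor plus CNG channel | also added = NPY 25 nM then isoproterenol 1 µM plus Ro 20-1724 25 µM | schedule = dye 3 h, compound 60 min room temperature, stimulation 45 min | measured by = membrane potential fluorescence | benchmarks = high control isoproterenol alone, low control NPY with isoproterenol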
# NPY1 pot ag: potentiates or activates human NPY-Y1 receptor | P25929 | NPY-Y1 expressing cells, potentiator/agonist activation | activation, % at 3.6 µM | actives 0.37% (n = 220,000) | AID 1304; in the data active means activation above about 33%, passing the limit was not always enough;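 further: cells stimulated with NPY at EC10 then isoproterenol at EC100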
# KCC2 mod: modulates chloride dependent transport by human KCC2; Q9H2X9; KCC2 cells, thallium flux FluoZin-2 fluorescence; B-score of Tl+ flux slope (higher = more flux/activation; lower = inhibition) at 10 µM; actives 2.2% (n = 190,000); AID 1456;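 active means thallium flux slope and its plate-corrected score both differing from the plate sample mean at a set confidence after two filtering rounds, in either direction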;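 further: slope of fluorescence scaled to starting intensity during 10 to 20 s after thallium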
# KCC2 sec1: KCC2 (human) modulation, secondary assay; shares compounds with KCC2 mod; HEK293-KCC2, thallium flux, FluoZin2 fluorescence; active compounds read high; normalised thallium flux (F/F0 slope) at 10 µM; actives 15% (n = 3,700); AID 1713;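 active means thallium flux slope above the same plate's solvent-only control mean plus 3 SD; inconclusive means the two replicate wells disagree; inactive means no significant difference from solvent-only control wells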
# KCC2 bumet counter: thallium flux persisting under bumetanide in KCC2 cells, counter-screen secondary assay. shares compounds with KCC2 mod. HEK293-KCC2 + bumetanide/ouabain, thallium flux FluoZin2; active compounds read high. normalized thallium flux at 10 µM. actives 49% (n = 3,700). AID 1714;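 active means thallium entry rate above the same plate's blocked-transporter control wells by more than 3 SD; inconclusive means the two repeat wells disagree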;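 further: raw slope of fluorescence over initial fluorescence between 10 and 20 s after thallium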
# KCC2 sec2: KCC2 (human) modulation, second secondary assay; shares compounds with KCC2 mod; HEK293-KCC2, thallium flux FluoZin2 fluorescence; actives lie on both sides; F/F0 rise rate, 10–20 s post-thallium; normalized thallium flux at 10 µM; actives 23% (n = 3,700); AID 1715;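 active means thallium flux slope more than 3 SD above or below the plate's solvent-only control mean, mostly below; inconclusive means the two repeat wells disagreed; inactive means no significant shift from solvent-only controls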
# HEK293 Tl flux: counter-screen for KCC2 modulators: effect in parental HEK293 cells; thallium flux FluoZin2, ouabain; baseline-ratio fluorescence slope, 10–20 s after thallium; actives 46% (n = 3,700); shares compounds with KCC2 mod; thallium flux rate (normalised fluorescence) at 10 µM;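 active means thallium flux rate significantly above the same plate's solvent-only control wells, beyond their mean plus 3 SD; inconclusive means the two replicate wells gave conflicting results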
# KCC2 retest ouab: KCC2 (human) modulation, ouabain retest; HEK293-KCC2, thallium flux FluoZin2 fluorescence; bidirectional: low = inhibitor, high = activator; actives 48% (n = 3,700); shares compounds with KCC2 mod; raw Tl+ flux slope (below DMSO = inhibition, above = activation) at 10 µM;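 active means thallium flux slope beyond 3 SD from same-plate DMSO control mean in most replicates, usually higher, sometimes lower; inconclusive means repeat tests gave conflicting results; inactive means no significant difference from controls in most replicates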;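 further: slope of initial-normalized fluorescence between seconds 10 and 20 after thallium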
# HEK counter2: parental HEK flux effect, counter-screen 2; shares compounds with KCC2 mod; HEK293 parental, thallium flux FluoZin-2 fluorescence slope; thallium flux slope at 10 µM; actives 33% (n = 3,700);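 active means thallium flux slope above the same plate's solvent-control mean plus 3 SD in both duplicate wells; inconclusive means duplicate wells that disagreed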;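 further: run without ouabain in cells lacking the KCC2 cotransporter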
# A number is an active result; – = inactive; ? = inconclusive; · = not tested or not shown.
SMILES,NPY Y2 blocker,Furin inhibitor,NPY-Y2 PAM-ag,NPY Y1 blocker,NPY1 pot ag,KCC2 mod,KCC2 sec1,KCC2 bumet counter,KCC2 sec2,HEK293 Tl flux,KCC2 retest ouab,HEK counter2
Cc1cc(Br)ccc1NCc1ccccn1,–,–,–,–,–,–,·,·,·,·,·,·
CC(Sc1nnnn1-c1ccccc1)C(=O)Nc1ccc(Cl)cn1 (stereo unspecified),–,–,–,–,–,-4.4,–,–,0.026,0.006,0.015,?
O=C(NC(=S)Nc1ccc2c(c1)OCCO2)c1cccc(Br)c1,–,–,–,–,–,36.8,–,0.0423,0.0435,0.0459,0.0337,0.0278
N#Cc1c2n(c3c(=S)nc[nH]c13)CCCCC2,–,–,–,–,–,5.22,–,0.0135,–,0.0135,?,0.0143
O=C1NC[C@@H](Cc2cccc3ccccc23)N(CCc2cc(C(F)(F)F)cc(C(F)(F)F)c2)C1=O,·,–,·,·,·,-3.9,–,–,0.025,–,–,–
COc1ccc(CCNC(=S)NC(=O)c2cccc(Cl)c2)cc1OC,·,–,–,·,–,4.5,–,0.032,–,0.012,–,?
CCOC(=O)c1sc(-c2ccc(Cl)cc2Cl)nc1O,·,–,–,·,–,9.2,–,0.0199,–,0.017,0.0262,0.0134
C=CCNC(=S)NC(=O)c1ccc(C)c(Br)c1,·,–,–,–,–,40,0.0185,0.0925,–,?,0.0641,0.0215
COC(=O)c1sccc1N(C)S(C)(=O)=O,·,–,–,–,–,–,·,·,·,·,·,·
COC(=O)CCCC1=CC2=C(c3ccccc3)C(=O)C(C)(OC(=O)C3CCCC3)C(=O)C2=CN1Cc1ccc(OC)cc1 (stereo unspecified),·,–,·,·,·,-2.6,–,–,–,–,–,–
CCN1CCN(CC(O)COCC2COc3ccccc3O2)CC1 (stereo unspecified),·,–,–,–,–,–,·,·,·,·,·,·
NC(=S)NC(=O)c1ccccc1,·,–,–,·,–,–,·,·,·,·,·,·
Cc1cccc(C)c1Nc1nnc(SCC(=O)c2ccc3c(c2)NC(=O)CO3)s1,–,–,–,–,–,-3.8,–,–,–,–,0.019,–
O=C(NCCc1c[nH]c2ccccc12)c1cc(S(=O)(=O)N2CCCCC2)ccc1N1CCOCC1,–,–,–,–,–,·,–,–,?,–,0.015,–
CCC1CCCCN1C(=O)c1c[nH]c2ccc(S(=O)(=O)N(C)c3ccc(Cl)cc3)cc2c1=O (stereo unspecified),–,–,–,–,–,·,–,?,?,–,–,–
CNC(=S)N(CCc1cccc(C)c1)Cc1cc2cc(OC)c(OC)cc2[nH]c1=O,–,–,–,–,–,–,·,·,·,·,·,·
CCOc1cc(/C=C(/C#N)c2ccc(F)cc2)ccc1OCc1ccc(C(=O)O)o1,–,–,–,–,–,-4.91,–,–,0.0237,0.00547,0.0123,?
CCOc1ccc(OCc2ccc(C(=O)N/N=C(\C)c3ccccn3)cc2)cc1,·,–,–,–,–,8.98,–,0.024,–,0.0294,0.0298,?
COc1ccc(OCC(=O)NC(=S)N2CCCc3ccccc32)cc1,–,–,–,–,–,24,0.021,0.037,–,0.021,0.029,0.021
Cc1ccc(C(=O)Nc2nc(=O)n(C(=O)c3ccccc3Cl)s2)cc1,–,–,–,–,–,-7.24,–,?,0.0238,–,0.0124,–
O=C(NCc1cccs1)C1CCN(c2nc3ccccc3o2)CC1,–,–,–,–,–,·,–,–,–,–,0.016,–
